Each block holds one compound with its values, some of them ahead of it.
Assays:
[1] = organism: Homo sapiens; test: Selectivity index, ratio of Ki for human 5-HT1A receptor to Ki for human 5-HT7 receptor
Outline: (§1)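 Selectivity index taken as Ki at the other 5-HT receptor subtype divided by Ki at 5-HT7R, each from [3H]LSD membrane binding run by the NIMH PDSP. Ki values are means of at least three experiments in triplicate.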

[2] = MRT in ICR mouse at 5 mg/kg, iv by LC-MS/MS analysis; assay type: ADME, organism-based; details: in vivo
Outline: (§2)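 Male ICR mice, 7~8 weeks, 30 ± 5 g; single dose 5 mg/kg IV (n = 5) or 50 mg/kg oral (n = 4). Plasma protein-precipitated with acetonitrile containing internal standard, then LC-MS/MS. Non-compartmental analysis; AUClast by trapezoidal rule. Mean ± SD.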

[3] = test system: Mus musculus; test: Sleep promoting activity in C57B1/6J mouse assessed as decrease in total rapid eye movement sleep time at 30 mg/kg, ip measured over 4 hrs by electroencephalogram method; assay type: functional; set-up: scale not given: the % may be the effect or the level left
Outline: (§3)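 Adult male C57Bl/6J mice, 10 weeks old, with parietal EEG screw electrodes implanted under ketamine. EEG and EMG recorded for 8 h from 9 AM, starting one day before dosing as baseline. On test day, 30 mg/kg i.p. at the start of the light phase, with EEG/EMG recorded for 8 h and scored in 2-h bins. n = 6-9 per group; mean ± SEM versus vehicle.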

[4] = test system: Mus musculus; test: Sleep promoting activity in C57B1/6J mouse assessed as decrease in total rapid eye movement sleep time at 30 mg/kg, ip measured over 8 hrs by electroencephalogram method; assay type: functional; set-up: scale not given: the % may be the effect or the level left; outline: as §3
[5] = molecular target: CYP2D6 (Homo sapiens, UniProt P10635); test: Inhibition of CYP2D6 in human liver microsomes assessed as remaining activity at 10 uM using dextromethorphan as substrate preincubated for 5 mins followed by addition of NADPH generating system measured after 15 mins by LC-MS analysis; assay type: ADME; details: probe dextromethorphan, read-out: Activity
CYP2D6, sequence (P10635 whole entry): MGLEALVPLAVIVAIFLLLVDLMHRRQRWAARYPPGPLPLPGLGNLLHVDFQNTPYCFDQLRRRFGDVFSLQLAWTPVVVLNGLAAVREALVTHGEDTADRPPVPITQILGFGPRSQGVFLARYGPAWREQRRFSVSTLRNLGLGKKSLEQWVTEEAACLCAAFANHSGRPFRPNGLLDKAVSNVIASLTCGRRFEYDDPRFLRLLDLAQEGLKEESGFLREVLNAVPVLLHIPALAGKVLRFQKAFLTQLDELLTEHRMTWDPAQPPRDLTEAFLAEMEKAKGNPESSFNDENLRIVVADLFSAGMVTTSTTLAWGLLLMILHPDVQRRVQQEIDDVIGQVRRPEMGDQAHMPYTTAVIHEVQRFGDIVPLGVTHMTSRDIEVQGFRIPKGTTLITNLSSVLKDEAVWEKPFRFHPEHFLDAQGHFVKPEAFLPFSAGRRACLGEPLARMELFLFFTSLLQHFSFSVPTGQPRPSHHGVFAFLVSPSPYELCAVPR
Outline: (§4)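 Human liver microsomes 0.25 mg/ml in 0.1 M phosphate, pH 7.4, with a probe cocktail: phenacetin 50 μM, diclofenac 10 μM, S-mephenytoin 100 μM, dextromethorphan 5 μM, midazolam 2.5 μM. Test compound at 10 μM versus 0 μM control. 5 min at 37 °C, then NADPH-generating system for 15 min. Acetonitrile quench; metabolites measured by LC/MS as % remaining activity.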

[6] = Clearance in ICR mouse at 5 mg/kg, iv by LC-MS/MS analysis; assay type: ADME, organism-based; details: in vivo; outline: as §2
[7] = molecular target: CYP2C9 (Homo sapiens, UniProt P11712); test: Inhibition of CYP2C9 in human liver microsomes assessed as remaining activity at 10 uM using diclofenac as substrate preincubated for 5 mins followed by addition of NADPH generating system measured after 15 mins by LC-MS analysis; assay type: ADME; details: probe diclofenac, read-out: Activity; outline: as §4
CYP2C9, sequence (P11712 whole entry): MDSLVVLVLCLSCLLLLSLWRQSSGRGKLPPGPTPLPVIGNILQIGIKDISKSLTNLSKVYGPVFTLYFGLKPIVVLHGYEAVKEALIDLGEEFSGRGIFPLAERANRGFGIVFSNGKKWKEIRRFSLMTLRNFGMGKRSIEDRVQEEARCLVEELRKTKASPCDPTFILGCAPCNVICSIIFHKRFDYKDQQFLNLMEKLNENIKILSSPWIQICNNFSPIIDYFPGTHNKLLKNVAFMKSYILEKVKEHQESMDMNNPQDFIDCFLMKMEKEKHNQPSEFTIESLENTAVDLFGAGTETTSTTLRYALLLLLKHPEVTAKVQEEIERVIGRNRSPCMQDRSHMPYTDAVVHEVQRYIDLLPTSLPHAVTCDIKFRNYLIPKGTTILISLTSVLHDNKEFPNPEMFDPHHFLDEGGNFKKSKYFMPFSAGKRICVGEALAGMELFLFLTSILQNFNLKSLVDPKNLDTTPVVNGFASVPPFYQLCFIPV

[8] = molecular target: T1, CYP1A2 (Homo sapiens, UniProt P05177); test: Inhibition of CYP1A2 in human liver microsomes assessed as remaining activity at 10 uM using phenacetin as substrate preincubated for 5 mins followed by addition of NADPH generating system measured after 15 mins by LC-MS analysis; assay type: ADME; details: probe phenacetin, read-out: Activity; outline: as §4
T1 sequence (P05177 whole entry): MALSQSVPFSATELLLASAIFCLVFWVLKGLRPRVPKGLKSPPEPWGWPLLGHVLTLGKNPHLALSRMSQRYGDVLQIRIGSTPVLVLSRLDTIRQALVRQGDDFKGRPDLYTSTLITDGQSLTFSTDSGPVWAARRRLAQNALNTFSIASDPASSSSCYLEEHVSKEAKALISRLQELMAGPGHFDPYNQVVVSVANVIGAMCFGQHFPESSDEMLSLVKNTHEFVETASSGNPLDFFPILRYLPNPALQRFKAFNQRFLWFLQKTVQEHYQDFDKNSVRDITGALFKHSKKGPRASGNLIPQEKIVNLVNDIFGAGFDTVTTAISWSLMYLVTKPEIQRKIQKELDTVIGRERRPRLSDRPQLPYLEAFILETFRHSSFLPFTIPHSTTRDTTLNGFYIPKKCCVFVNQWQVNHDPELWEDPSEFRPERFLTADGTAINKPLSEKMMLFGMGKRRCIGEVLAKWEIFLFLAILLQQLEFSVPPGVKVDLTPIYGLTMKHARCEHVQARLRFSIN

[9] = Oral bioavailability in ICR mouse at 50 mg/kg by LC-MS/MS analysis; assay type: ADME, organism-based; details: in vivo; outline: as §2
[10] = AUClast in ICR mouse at 5 mg/kg, iv by LC-MS/MS analysis; assay type: ADME, organism-based; set-up: dose 5 mg/kg, time 0 - last, route intravenous; details: in vivo; outline: as §2
[11] = molecular target: CYP3A4 (Homo sapiens, UniProt P08684); test: Inhibition of CYP3A4 in human liver microsomes assessed as remaining activity at 10 uM using midazolam as substrate preincubated for 5 mins followed by addition of NADPH generating system measured after 15 mins by LC-MS analysis; assay type: ADME; details: probe midazolam, read-out: Activity; outline: as §4
CYP3A4, sequence (P08684 whole entry): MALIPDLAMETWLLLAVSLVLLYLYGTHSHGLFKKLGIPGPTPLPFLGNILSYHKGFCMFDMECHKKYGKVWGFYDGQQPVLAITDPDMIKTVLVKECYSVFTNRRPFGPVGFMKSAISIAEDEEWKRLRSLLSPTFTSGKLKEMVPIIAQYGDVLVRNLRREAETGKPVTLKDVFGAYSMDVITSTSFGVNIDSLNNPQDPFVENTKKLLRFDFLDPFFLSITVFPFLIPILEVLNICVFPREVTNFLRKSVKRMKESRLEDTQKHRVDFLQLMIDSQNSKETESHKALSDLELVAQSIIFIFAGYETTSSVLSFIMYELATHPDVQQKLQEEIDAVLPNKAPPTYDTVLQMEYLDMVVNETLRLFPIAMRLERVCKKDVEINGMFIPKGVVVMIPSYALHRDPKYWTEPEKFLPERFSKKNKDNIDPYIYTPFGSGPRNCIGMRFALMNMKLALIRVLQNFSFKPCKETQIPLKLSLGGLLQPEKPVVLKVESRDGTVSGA

[12] = molecular target: CYP2C19 (Homo sapiens, UniProt P33261); test: Inhibition of CYP2C19 in human liver microsomes assessed as remaining activity at 10 uM using S-mephenytoin as substrate preincubated for 5 mins followed by addition of NADPH generating system measured after 15 mins by LC-MS analysis; assay type: ADME; details: probe S-mephenytoin, read-out: Activity; outline: as §4
CYP2C19, sequence (P33261 whole entry): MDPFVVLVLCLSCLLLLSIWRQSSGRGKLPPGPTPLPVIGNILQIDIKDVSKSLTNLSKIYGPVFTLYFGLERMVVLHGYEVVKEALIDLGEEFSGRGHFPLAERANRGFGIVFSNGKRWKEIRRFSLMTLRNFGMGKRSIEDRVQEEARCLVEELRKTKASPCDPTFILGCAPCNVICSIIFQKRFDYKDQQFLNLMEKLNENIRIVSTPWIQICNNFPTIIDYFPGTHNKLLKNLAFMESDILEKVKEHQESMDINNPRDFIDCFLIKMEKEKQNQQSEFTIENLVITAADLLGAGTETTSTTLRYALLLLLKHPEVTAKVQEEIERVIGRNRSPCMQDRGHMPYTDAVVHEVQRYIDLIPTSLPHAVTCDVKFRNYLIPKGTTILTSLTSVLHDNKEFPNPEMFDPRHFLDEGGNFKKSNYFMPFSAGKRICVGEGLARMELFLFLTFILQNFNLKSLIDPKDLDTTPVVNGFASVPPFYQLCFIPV

[13] = Cmax in ICR mouse at 5 mg/kg, iv by LC-MS/MS analysis; assay type: ADME, organism-based; set-up: dose 5 mg/kg, route intravenous; details: in vivo; outline: as §2
[14] = organism: Homo sapiens; test: Selectivity index, ratio of Ki for human 5-HT5A receptor to Ki for human 5-HT7 receptor; outline: as §1
[15] = organism: Homo sapiens; test: Selectivity index, ratio of Ki for human 5-HT3 receptor to Ki for human 5-HT7 receptor; outline: as §1

Ratio Ki [1]: 18
Compound: Fc1ccc(-c2n[nH]c3c2CCNCC3)cc1

Compound: Clc1ccc(-c2n[nH]c3c2CCNCC3)cc1
MRT [2]: 2.5 h
Activity [3]: 69.4%
Activity [4]: 36.7%
activity at 0.25 h, 10 µM [5]: 75.7%
clearance [6]: 16 mL/min/kg
activity at 0.25 h, 10 µM [7]: > 100%
activity at 0.25 h, 10 µM [8]: 86%
bioavailability [9]: 90.8%
AUC(0-t) [10]: 4900 ng·h/mL
activity at 0.25 h, 10 µM [11]: 95.4%
activity at 0.25 h, 10 µM [12]: > 100%
Cmax [13]: 2200 ng/mL

Ratio Ki [14]: 70.9
Ratio Ki [15]: 26.3
Compound: Cc1ccc(-c2noc3c2CCNCC3)cc1
